This note sets out measurements from ChEMBL document CHEMBL1154356, “1-Peptidyl-2-arachidonoyl-3-stearoyl-sn-glyceride: an immunologically active lipopeptide from goat serum (Capra hircus) is an endogenous damage-associated molecular pattern” (J Nat Prod, 2009).

The source made the active and inactive calls. The rule behind the calls is not given here. Where a SMILES comes first, the peptide text is derived from it. The star is where a group is joined. X1 = CCCCC/C=C\C/C=C\C/C=C\C/C=C\CCCC(=O)O[C@@H](COC(=O)CCCCCCCCCCCCCCCCC)CO*

Data set [1] deals with Fibroblast. In words: Induction of IL18 expression in human fibroblasts at 12.5 ng/ml after 24 hrs by SYBR Green PCR relative to untreated control. Type of data set: functional.
The subject of data set [2] is Fibroblast. In words: Immunomodulatory effect in human fibroblasts assessed as induction of MIP-1alpha mRNA expression at 1:100 dilution after 24 hrs by SYBR Green PCR relative to beta-actin control. The data set is classed as functional. The method in brief:
(§1)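 Normal primary human fibroblasts were grown in DMEM with 10% FBS and 1× penicillin/streptomycin at 37 °C and 5% CO2. Cells were treated for 24 h with synthetic compound or with purified natural material diluted 1:100. Total RNA was extracted, and 2.0 µg was reverse-transcribed for transcript quantitation. Expression was normalised to β-actin.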

Data set [3] has as its system Fibroblast. Description: Immunomodulatory effect in human fibroblasts assessed as induction of IL8 mRNA expression at 3 ng/ml after 24 hrs by SYBR Green PCR relative to untreated control. The data set is classed as functional. The method in brief: as §1
Data set [4] relates to Fibroblast. In words: Induction of IL33 expression in human fibroblasts at 12.5 ng/ml after 24 hrs by SYBR Green PCR relative to untreated control. Type of data set: functional, cell-based.
Data set [5] concerns Fibroblast. In words: Immunomodulatory effect in human fibroblasts assessed as induction of IL6 mRNA expression at 1:100 dilution after 24 hrs by SYBR Green PCR relative to beta-actin control. The data set is classed as functional. The method in brief: as §1
Data set [6] can be described thus: Toxicity in human fibroblasts assessed as decrease in IL8 mRNA expression after 24 hrs by SYBR Green PCR relative to untreated control. The data set is classed as cell-based. The settings on record: fibroblast. Put shortly:
as §1

In data set [7] the test system is Fibroblast. Description: Induction of IL1-beta expression in human fibroblasts at 12.5 ng/ml after 24 hrs by SYBR Green PCR relative to untreated control. Type of data set: functional, cell-based.
For data set [8], the system named is Fibroblast. Description: Induction of IL6 expression in human fibroblasts at 12.5 ng/ml after 24 hrs by SYBR Green PCR relative to untreated control. The data set is classed as functional, cell-based.
The test system of data set [9] is Fibroblast. Description: Immunomodulatory effect in human fibroblasts assessed as induction of MIP-1alpha mRNA expression at 3 ng/ml after 24 hrs by SYBR Green PCR relative to beta-actin control. Type of data set: functional. Put shortly:
as §1

Data set [10] has as its system Fibroblast. Description: Immunomodulatory effect in human fibroblasts assessed as induction of MCP1 mRNA expression at 1:100 dilution after 24 hrs by SYBR Green PCR relative to beta-actin control. The data set is classed as functional. Put shortly: as §1
In data set [11] the test system is Fibroblast. In words: Induction of IL8 secretion in human fibroblasts after 24 hrs by ELISA relative to untreated control. Type of data set: functional. The method in brief: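 Primary human fibroblasts were cultured in complete DMEM with synthetic compound across a dose range that included 0.3–3 ng/mL, for 24 h. Supernatants were stored at -80 °C. IL-8 was measured by sandwich ELISA: plates coated with anti-human IL-8 overnight at 4 °C, blocked 60 min at room temperature, sample 2 h, detection antibody 30 min, avidin-HRP 30 min, then TMB substrate.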

The subject of data set [12] is Fibroblast. In words: Immunomodulatory effect in human fibroblasts assessed as induction of IL6 mRNA expression at 5 ng/ml after 24 hrs by SYBR Green PCR relative to beta-actin control. Type of data set: functional. The method in brief: as §1
Data set [13] concerns Fibroblast. Description: Immunomodulatory effect in human fibroblasts assessed as induction of MCP1 mRNA expression at 3 ng/ml after 24 hrs by SYBR Green PCR relative to beta-actin control. The data set is classed as functional. The method in brief: as §1
Data set [14] relates to Fibroblast. In words: Induction of IL8 expression in human fibroblasts at 12.5 ng/ml after 24 hrs by SYBR Green PCR relative to untreated control. Type of data set: functional, cell-based.

Usually EC99 stands for the point of the concentration-response curve where the effect stands at 99%. Lower therefore signals greater potency. As for `CCCCC/C=C\C/C=C\C/C=C\C/C=C\CCCC(=O)O[C@@H](COC(=O)CCCCCCCCCCCCCCCCC)COC(=O)[C@@H](NC(=O)CNC(=O)[C@@H](NC(=O)[C@H](CS)NC(=O)[C@H](CC(=O)O)NC(=O)[C@H](CCCCN)NC(=O)[C@H](CCC(N)=O)NC(=O)[C@H](CCC(=O)O)NC(=O)[C@H](CCCCN)NC(=O)[C@H](CO)NC(=O)[C@@H](NC(=O)[C@H](Cc1ccc(O)cc1)NC(=O)CNC(=O)[C@H](CCCCN)NC(=O)[C@H](CC(=O)O)NC(=O)[C@H](Cc1ccc(O)cc1)NC(=O)[C@H](CC(C)C)NC(=O)[C@H](C)NC(C)=O)[C@@H](C)O)C(C)C)[C@@H](C)CC` (Ac-ALYDKGYTSKEQKDCVGI-X1), the Activity was 20% with Fibroblast [1]; 15% with Fibroblast [2]; 40% with Fibroblast [5]; “Dose-dependent effect” in [6]; 15% in the data set on Fibroblast [9]; “Dose-dependent effect” with Fibroblast [11]. Also, the Activity with Fibroblast [12] is given as 20%. Further, the “fold change (FC)” value came out at 5 in the data set on Fibroblast [3], 3 in the data set on Fibroblast [10] and 3 in the data set with Fibroblast [13]. Further, in the data set on Fibroblast [4], the result was Active. The outcome with Fibroblast [7], with Fibroblast [8] and in the data set with Fibroblast [14] was inactive. This molecule also showed an EC99 in the data set with Fibroblast [11] of 0.003 µg/mL.
